Screens deposited in PubChem BioAssay by Columbia University Molecular Screening Center.
Many of the other results were omitted from the sample, so hits are more common in it than they were.
Insulin prom act: TRM-6 insulin promoter activation. TRM-6 cells (human fetal islet line), insulin promoter eGFP reporter, imaging; plate-scaled: unstimulated 0, stimulated control 100. activation, % at 2 µM. hit rate 0.81% among 130,000. AID 1296;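 active = activation at 2 µM above a set limit, confirmed on inspection of the cell images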;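 note: share of cells whose green reporter signal exceeds an intensity cutoff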
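Test system: TRM-6 insulin promoter–eGFP reporter cells / Quantity: 1,000 cells per well / Reagent: tamoxifen inducer, 0.75 µM, in seeding medium / Compound dosing: 2 µM final, single concentration / Schedule: overnight tamoxifen, then two-day compound incubation at 37 °C / Measured by: automated fluorescence imaging of paraformaldehyde-fixed, Hoechst-counterstained cells, green channel / Read-out: percent activation from GFP-positive cell fraction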
Each line names hits and unclear results; the compound was inactive in the other large screens; [ ] = another dose, or the depositor's remark.

CCCCN1C(=O)C(=O)N(c2ccccc2)C1=S	none
O=C1CC(c2cc3c(cc2Br)OCO3)C2=C(CCCC2=O)N1 (stereo not drawn)	none
Cc1nn(Cc2ccccc2Cl)c(C)c1C(=O)N1CCN(c2ccccc2)CC1	none
COc1ccc(C(=O)NC(=S)NC2CCSC2=O)cc1 (stereo not drawn)	none
Cc1c2ccccc2nc2c(F)c(NCCO)c(F)c(F)c12	none
CCP(=O)(c1ccccc1)C(C)(C)O (stereo not drawn)	none
CCC(C)Sc1nc2c(c(=O)[nH]c(=O)n2C)n1C (stereo not drawn)	none
N#C/C(=C\c1cccs1)Sc1nc2ccccc2s1	none
CC1(C)CC(=O)c2cc(C(=O)N3CCCCC3)c(=O)n(-c3ccc(Cl)cc3)c2C1	Insulin prom act 164
CCCCC(=O)Nc1ccc(NC(=S)NC(=O)CCCCl)cc1OC	none
C=CCN1C(=O)/C(=C/c2ccc(N(C)C)cc2)S/C1=N\c1nnc(CC)s1	Insulin prom act 163
COC(=O)C(Cc1cnc(Cl)s1)(C(=O)OC)c1ccccc1[N+](=O)[O-]	none
Cc1cc(C)nc(NS(=O)(=O)c2ccc(NC(=O)COc3ccccc3)cc2)n1	none
CCC(C)(C)NC(=O)C(c1ccco1)N(C(=O)Cn1nnc2ccccc21)c1ccc2c(c1)OCO2 (stereo not drawn)	Insulin prom act 83
Cc1c(C(=O)Oc2cccc3ccccc23)cnn1-c1ccccc1	none
O=C1CC(c2cccc(Cl)c2)C(n2cncn2)C(=O)C1C1NCCc2ccccc21 (stereo not drawn)	none
CC(=NCCCn1ccnc1)c1c(O)n(Cc2ccccc2)c(=O)[nH]c1=O	none
COc1ccc(N2C(=O)N(Cc3ccccc3F)c3ccccc3S2(=O)=O)cc1	none
CCOc1ccc(S(=O)(=O)NCC(=O)N(C)Cc2cccnc2)cc1	Insulin prom act 79
Cc1c(N2C(=O)C(C)SC23C(=O)Nc2ccccc23)c(=O)n(-c2ccccc2)n1C (stereo not drawn)	none
Cc1ccc(OCC(=O)Nc2ccc([N+](=O)[O-])cc2)cc1	none
COc1cc(S(=O)(=O)N2CCOCC2)cc(C(=O)c2nccn2C)c1OC	none
Cc1ccnn2cc3c(=O)n(C)c(=O)n(C)c3c12	none
COc1cccc(N/C=C/C(=O)c2ccc(Br)cc2)c1	none
Cc1ccc(C(=O)NC(=C(Cl)Cl)S(=O)(=O)c2ccc(Cl)cc2)cc1	none
CC1CN(CCOc2ccc([N+](=O)[O-])cc2)CC(C)O1 (stereo not drawn)	none
O=C(Nc1ccc(Cl)cc1)N1CCC(CO)(Cc2ccccc2)CC1	none
Nc1nc(CSc2nnnn2-c2ccccc2)nc(N2CCCc3ccccc32)n1	Insulin prom act 447.1
CSC1=NCCN1C(=O)Cc1ccc(-c2ccccc2)cc1	none
CCCCN1C(=O)/C(=C/C=C2/CC(C)(C)CN2C)SC1=S	Insulin prom act 270
O=C(COc1ccc(/C=N/NS(=O)(=O)c2ccccc2)cc1)Nc1ccccc1	Insulin prom act 284.6
COC(=O)C1=C(C)N(c2cccc(C(C)=O)c2)C(=O)C1	Insulin prom act 475
COc1ccc(-n2cc(C(=O)c3cc4ccccc4oc3=O)c(C(C)=O)n2)cc1	none
CC1Oc2ccccc2N(CC(=O)NCCc2ccccc2)C1=O (stereo not drawn)	none
CC(C)(C)NC(=O)c1ccncc1	none
CCN1/C(=C/C=C/c2oc3ccc(-c4ccccc4)cc3[n+]2CC)Oc2ccc(-c3ccccc3)cc21	Insulin prom act 809[fluoresces]
CC(C)[C@H](NC(=O)c1ccc(C(C)(C)C)cc1)C(=O)Nc1nnc(C2CC2)s1	none
COc1ccc2c(=O)c(N3C(=O)c4ccccc4C3=O)coc2c1	none
Cc1ccccc1C(=O)Nc1ccnc(-c2ccncc2)n1	none
Cn1nnc(NC(=O)COc2ccc(C3CCCCC3)cc2)n1	none
COc1cc(N2CCCC2)c(OC)cc1/C=C1/NC(=S)NC1=O	none
O=C(Nc1ccccn1)c1ccc(S(=O)(=O)c2ccc(Cl)cc2)cc1	none
CCc1ccc(NC(=S)NCC2CCCN2CC)cc1 (stereo not drawn)	none
Cn1c(SCC(=O)NC(c2ccccc2)c2ccccc2)nnc1-c1cccs1	none
Cc1nc2sc3c(c2c(=O)n1N)CCC3	none
CC1CCN(C(=O)CSCC(=O)Nc2nc(-c3cccs3)cs2)CC1	none
Cc1cccc(NC(=O)C2C3CCC4C(CCC32)C4(Cl)Cl)c1 (stereo not drawn)	none
Cc1ccccc1C(=O)OCCN1CCOCC1	none
O=C(O)C1C2C=CC(C2)C1C(=O)Nc1ccc(C(=O)N2CCCCC2)c(Cl)c1 (stereo not drawn)	none
CCOc1ccc(C(=O)OCCN(CC)CC)cc1	none
CCN1CCc2c(OCC(=O)Nc3cccc(C)c3)cccc2C1=O	none
O=C1CC(c2ccccc2Cl)CC(O)=C1C=Nc1ccccc1 (stereo not drawn)	none
CC(=O)/C(C#N)=C1\NC(=O)C(Cc2ccc(C)c(C)c2)S1 (stereo not drawn)	none
CC(=O)c1cnc2cc(-c3cccc(Br)c3)nn2c1C	none
COc1cccc(/C=N/NC(=O)CO/N=C(\C)c2cccs2)c1OC	Insulin prom act 86
O=C(CN(Cc1cccs1)C(=O)CNS(=O)(=O)c1ccc(F)cc1)NCc1ccco1	Insulin prom act 171.4
COc1cc2c(cc1NC(=O)C(C)Sc1ccc(NC(C)=O)cc1)oc1ccccc12 (stereo not drawn)	none
O=c1cc(CSc2nnc(-c3ccco3)o2)c2ccccc2[nH]1	none
CC(=O)Nc1nc(-c2ccccc2)nc(C)c1C(C)=O	none
Clc1ccc(OCc2nnc(SCc3nc4ccccc4[nH]3)n2Cc2ccco2)cc1	Insulin prom act 129
CC(=O)Nc1nc(C)nc(C)c1C(C)=O	Insulin prom act 128.6
Fc1ccc(OCCCCN2CCOCC2)cc1	none
COc1ccc(NC(=O)CC2C(=O)N(Cc3ccccc3)C(=S)N2CCN2CCOCC2)cc1 (stereo not drawn)	Insulin prom act 333.3
O=C(CCCCCN1C(=O)c2ccccc2C1=O)Nc1ccc2c(c1)OCCO2	none
O=C(Cn1nc(C(F)(F)F)c2c1CCC2)Nc1ccccc1C(F)(F)F	Insulin prom act 600
COc1ccc(/C=C2\SC(=NCc3ccccc3)N(Cc3ccccc3)C2=O)cc1OC	none
CCCc1c(CC)c(=N)c2ccccc2n1C	none
O=C(CCCN1C(=O)CCC1=O)Nc1ccc2c(c1)OCCO2	none
COc1ccc(NC(=O)CN2c3cccc4cccc(c34)S2(=O)=O)cc1	none
O=C(OCn1nnc2ccccc2c1=O)c1ccc2c(=O)n3c(nc2c1)CCC3	none
CCOC(=O)N1CCN(C(=O)c2cn(CC)c3cc(N4CCN(C)CC4)c(F)cc3c2=O)CC1	none
CCCn1c(CCC(=O)O)ccc1-c1cccs1	none
Cc1cc(Cl)c(OCCN2C(=O)NC(C)(C)C2=O)c(Br)c1	Insulin prom act 538
Cc1oc(C(=O)O)cc1CSc1nnc(-c2ccccc2)n1C	none
CCOc1cc(CNCC2CCCN2CC)cc(Cl)c1OC (stereo not drawn)	Insulin prom act 345.0
COc1ccc(NS(=O)(=O)c2cccc(N/C(=N\S(=O)(=O)c3ccccc3)c3ccc(F)cc3)c2)cc1	none
Cn1nnc2cc(C(=O)NCc3ccco3)ccc21	none
COCCOc1cc(-n2ccnc2SC)c(Cl)cc1Cl	none
Cc1cc(/C=C2/C(=O)N(C)C(=S)N2C)ccc1N1CCCC1	Insulin prom act 376
CC(C)(Oc1ccc(Cl)cc1)C(=O)Nc1ccncc1	none
COC(=O)c1ccc(S(=O)(=O)NNC(=O)COc2ccc(C)cc2)cc1	none
CCOc1ccc(N2C(=O)/C(=C/c3cccs3)N(C)C2=S)cc1	none
Cc1nccn1-c1cc(C(C)(C)C)nc2c(-c3ccccc3)cnn12	none
C=CCNc1sc(C(=O)c2ccccc2)c(N)c1-c1nc2ccccc2s1	none
Cc1ccccc1/C=N/Nc1ccnc2cc(Cl)ccc12	none
O=[N+]([O-])c1ccc(COc2ccc(CNc3ccccc3)cc2)cc1	none
Cc1ccc(-n2nnnc2SC(C)C(=O)NCC(=O)Nc2ccc(F)c(F)c2F)c(C)c1 (stereo not drawn)	none
COC(=O)C(NC(=O)CNS(=O)(=O)c1ccc(Br)cc1)c1ccccc1 (stereo not drawn)	Insulin prom act 275
